Here are results for five compounds from ChEMBL document CHEMBL3085638, “Synthesis of novel ciprofloxacin analogues and evaluation of their anti-proliferative effect on human cancer cell lines” (2013).

Test [1] relates to CCRF-CEM. Put plainly: Antiproliferative activity against human CCRF-CEM cells assessed as cell viability at 50 uM by CellTiter assay relative to DMSO control. The format is functional, cell-based.
The subject of test [2] is CCRF-CEM. The test can be described thus: Antiproliferative activity against human CCRF-CEM cells assessed as cell viability at 50 uM after 96 hrs by CellTiter assay relative to DMSO control. To be noted: read-out: Activity. The format is functional.
In test [3] the test system is CCRF-CEM. The test can be described thus: Antiproliferative activity against human CCRF-CEM cells assessed as cell viability at 50 uM after 72 hrs by CellTiter assay relative to DMSO control. The class given is functional. As to conditions: read-out: Activity. The method in brief: (§1)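 ATCC-derived cells kept in EMEM with 10% FBS and 1% penicillin/streptomycin at 37 °C under 5% CO2. At 75–80% confluency, 5000 cells/well were seeded, then after 72 h exposed to 50 µM compound in triplicate for 72 h. CellTiter 96 AQueous One reagent was added for 1 h at 37 °C and formazan A490 read, with cell-free medium plus reagent as blank. Results are % of untreated control.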

For test [4], the system named is CCRF-CEM. Put plainly: Antiproliferative activity against human CCRF-CEM cells assessed as cell viability at 50 uM after 48 hrs by CellTiter assay relative to DMSO control. The format is functional. As to conditions: read-out: Activity.
In test [5] the test system is HCT-116. The test can be described thus: Antiproliferative activity against human HCT116 cells assessed as cell viability at 50 uM after 72 hrs by CellTiter assay relative to DMSO control. To be noted: HCT-116, 72 h, read-out: Activity. The class given is functional. The method in brief: as §1
Test [6] relates to CCRF-CEM. Put plainly: Antiproliferative activity against human CCRF-CEM cells assessed as cell viability at 50 uM after 24 hrs by CellTiter assay relative to DMSO control. The format is functional. To be noted: read-out: Activity.
The subject of test [7] is MDA-MB-468. The test can be described thus: Antiproliferative activity against human MDA-MB-468 cells assessed as cell viability at 50 uM after 72 hrs by CellTiter assay relative to DMSO control. The class given is functional. To be noted: MDA-MB-468, 72 h, read-out: Activity. A digest of the protocol:
as §1

The test system of test [8] is MDA-MB-468. Put plainly: Antiproliferative activity against human MDA-MB-468 cells assessed as cell viability at 10 uM after 72 hrs by CellTiter assay. The format is functional, cell-based. The method in brief:
(§2)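 Doxorubicin was the positive control at 10 µM. ATCC cells were grown in EMEM with 10% FBS and 1% penicillin/streptomycin at 37 °C under 5% CO2, seeded at 5000 cells/well, and treated 72 h after seeding for a 72 h exposure. Viability was read by CellTiter 96 AQueous One reagent (1 h, 37 °C) as A490, minus a cell-free blank, and expressed as % of untreated control.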

Test [9] deals with HCT-116. Put plainly: Antiproliferative activity against human HCT116 cells assessed as cell viability at 10 uM after 72 hrs by CellTiter assay. The format is functional, cell-based. The method in brief: as §2
In test [10] the test system is CCRF-CEM. The test can be described thus: Antiproliferative activity against human CCRF-CEM cells assessed as cell viability at 10 uM after 72 hrs by CellTiter assay. The class given is functional, cell-based. The method in brief:
as §2

SMILES strings stand for the structures. Calls of active or inactive are those of the source. No cut-off for these calls is given here.

As for `O=C(O)c1cn(C2CC2)c2cc(N3CCN(C(=O)CN4CCN(C(c5ccc(F)cc5)c5ccc(F)cc5)CC4)CC3)c(F)cc2c1=O`, in the test with CCRF-CEM [1] (TDE = time-dependent effect), the Activity result is “tde”. In addition, the viability at 50 µM in the test on CCRF-CEM [2] worked out at 43%; with CCRF-CEM [3], 38%; in the test on CCRF-CEM [4], 27%; in the test with HCT-116 [5], 35%; with CCRF-CEM [6] it was 19%; with MDA-MB-468 [7], 35%.
Consider `O=C(O)c1cn(C2CC2)c2cc(N3CCN(C(=O)CN4CCN(C(c5ccccc5)c5ccccc5)CC4)CC3)c(F)cc2c1=O`, for which, in the test with MDA-MB-468 [7], the viability at 50 µM was at most 35%.
Turning to `O=C(O)c1cn(C2CC2)c2cc(N3CCN(C(=O)CN4CCN(c5ccc(F)c(F)c5)CC4)CC3)c(F)cc2c1=O`, the viability at 50 µM with CCRF-CEM [3], in the test on HCT-116 [5] and in the test on MDA-MB-468 [7] was 35% each time.
Take `O=C(O)c1cn(C2CC2)c2cc(N3CCNCC3)c(F)cc2c1=O`: in the test with CCRF-CEM [1], the outcome was Active.
`COc1cccc2c1C(=O)c1c(O)c3c(c(O)c1C2=O)C[C@@](O)(C(=O)CO)C[C@@H]3O[C@H]1C[C@H](N)[C@H](O)[C@H](C)O1`: the outcome in the test on MDA-MB-468 [8], in the test with HCT-116 [9] and with CCRF-CEM [10] was Active.
